Assay results reported in article PMC9624268 (Translational Vision Science & Technology, 2022).
Like-named read-outs stand apart in the source and are kept apart here. One block for each compound: values may come before it.

Experiments:
[1] = type: in vivo, rabbit
[2] = GLP toxicology study, ophthalmic findings in rats; type: in vivo, rat; details: oral administration, 1 month, 3 months, 6 months
rodent factor D = details: stated in discussion, no reference given; cited from earlier work
[3] = GLP toxicology study, ophthalmic findings and ERG in dogs; type: in vivo, dog
[4] = type: in vivo, rabbit; remark: listed apart in the source
[5] = system: choroidal neovascularization; details: mice, cited from earlier work
[6] = pigmented rats, single oral dose 10 mg/kg; cited from earlier work
[7] = type: in vivo, rat; details: albino rats, single oral dose 20 mg/kg, whole-body autoradiography
How it was run: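 Male albino Wistar Han rats (n = 3) got a single oral dose of 20 mg/kg [14C]-labelled test compound. It was suspended on the day of dosing in PEG 400:saline:DMSO 60:36.3:3.7 (v:v:v). Carcasses were frozen in hexane/dry ice, stored at or below −20°C, and cut into ~40 μm sagittal sections. Imaging was at 50 μm resolution. Radioactivity was quantified by image densitometry as μg equivalents/g.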

[8] = type: in vivo, rat; details: single oral dose 20 mg/kg
How it was run: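 Male pigmented Long–Evans rats (n = 10) got a single oral dose of 20 mg/kg [14C]-labelled test compound in PEG 400:saline:DMSO 60:36.3:3.7 (v:v:v), prepared on the day of dosing. Frozen carcasses were cut into ~40 μm sagittal sections and imaged at 50 μm resolution. Densitometry gave μg equivalents/g, and tissue t1/2 came from noncompartmental analysis.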

- AUClast ([1]; NZW rabbit, single oral dose 15 mg/kg, choroid/BrM/RPE, mean): 1010 ng·h/g
- AUClast ([1]; NZW rabbit, single oral dose 15 mg/kg, neural retina, mean): 665 ng·h/g
- MRT last ([1]; New Zealand White, rabbit, choroid/BrM/RPE, po, 15 mg/kg): 5.87 h
- Cmax ([1]; New Zealand White, rabbit, choroid/BrM/RPE, po, 15 mg/kg, NZW rabbit, single oral dose 15 mg/kg, mean): 172 ng/g
- MRT last ([1]; New Zealand White, rabbit, neural retina, po, 15 mg/kg): 1.49 h
- Cmax ([1]; New Zealand White, rabbit, neural retina, po, 15 mg/kg, NZW rabbit, single oral dose 15 mg/kg, mean): 200 ng/g
- MRT last ([1]; New Zealand White, rabbit, plasma, po, 15 mg/kg): 4.01 h
- AUC(0-t) ([1]; New Zealand White, rabbit, plasma, po, 15 mg/kg, AUClast, NZW rabbit, single oral dose 15 mg/kg, mean): 1.43 µg·h/mL
- Cmax ([1]; New Zealand White, rabbit, plasma, po, 15 mg/kg, NZW rabbit, single oral dose 15 mg/kg, mean): 0.31 µg/mL
- AUClast ([4]; DB rabbit, single oral dose 15 mg/kg, choroid/BrM/RPE, mean): 37,400 h·ng/g
- AUClast ([4]; DB rabbit, single oral dose 15 mg/kg, neural retina, mean): 998 ng·h/g
- MRTlast ([4]; DB rabbit, single oral dose 15 mg/kg, neural retina, mean, 15 mg/kg): 7.83 h
- dose-exposure relationship, plasma and neural retina ([4]; DB rabbits, 7.5, 15 and 50 mg/kg/dose twice daily for 15 days (data not shown)): approximate dose linearity
- time through which exposure was detected in plasma after the last dose ([4]; DB rabbits, 7.5, 15 and 50 mg/kg/dose twice daily for 15 days, plasma): 24 h
- dose-exposure relationship, choroid/BrM/RPE ([4]; DB rabbits, between 15 and 50 mg/kg/dose twice daily for 15 days (data not shown)): less-than-dose proportionality
- Cmax ([4]; Dutch Belted, rabbit, choroid/BrM/RPE, po, 15 mg/kg, DB rabbit, single oral dose 15 mg/kg, mean): 917 ng/g
- MRT last ([4]; Dutch Belted, rabbit, choroid/BrM/RPE, po, 15 mg/kg, MRTlast, DB rabbit, single oral dose 15 mg/kg, mean): 49.7 h
- Cmax ([4]; Dutch Belted, rabbit, neural retina, po, 15 mg/kg, DB rabbit, single oral dose 15 mg/kg, mean): 145 ng/g
Compound: CC(=O)c1nn(CC(=O)N2C[C@H](F)C[C@H]2C(=O)Nc2cccc(Br)n2)c2ccc(-c3cnc(C)nc3)cc12 [Danicopan]
- clinical or histopathological ophthalmic findings [2]: no clinical or histopathological ophthalmic findings
- inhibitory effect on rodent factor D (rodent factor D): lack of an inhibitory effect
- clinical or histopathological ophthalmic findings ([3]; oral administration, 14 days, 3 months, 9 months, GLP): no clinical or histopathological ophthalmic findings
- electroretinography (ERG) abnormalities ([3]; week 38, compared to pretreatment ERG): no abnormalities were detected

Compound: Cc1ccc(Nc2nccc(N(C)c3ccc4c(C)n(C)nc4c3)n2)cc1S(N)(=O)=O [Pazopanib]
- plasma levels ([5]; 3 days after a single loading dose 10 mg/kg): undetectable
- choroidal neovascularization lesion size ([5]; single loading dose 10 mg/kg, up to 2 weeks after choroidal neovascularization induction): significantly reduced
- time detected in melanin-containing tissues including the uveal tract [6]: up to 35 days

- radioactivity in most tissues at 24 hours postdose [7]: nonquantifiable
- time postdose at which radioactivity remained quantifiable in uveal tract ([8]; pigmented rats, uveal tract (28 days)): 672 h
- radioactivity in most tissues at 24 hours postdose ([8]; pigmented rats, whole-body autoradiography): nonquantifiable
- radioactivity in plasma and whole blood ([8]; after 8 hours postdose): undetectable
Compound: [^14C]-danicopan
